According to PMC4136667 (Journal of Medicinal Chemistry, 2014):

Molecular target: human ΔF508–CFTR (Homo sapiens, UniProt P13569, DEL508-508)
Experiment: ΔF508–CFTR corrector activity assay
Type: cell-based
Settings: for Corrector activity (in words): ΔF508–CFTR FRT cells; for Vmax higher than benchmark bithiazole corr4a: difference to corr4a (475 μM/s); for Increase of Vmax compared to benchmark bithiazole corr4a: relative to corr4a
How it was run: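 FRT cells stably coexpressing human ΔF508–CFTR and YFP-H148Q/I152L were grown 24 h at 37 °C, then exposed 16–20 h to test compound at various concentrations, with DMSO vehicle and a bithiazole positive control. Cells were PBS-washed and given forskolin (20 μM) plus genistein (50 μM) for 20 min. Fluorescence (ex 500, em 535 nm) was recorded 2 s before and 12 s after adding iodide-for-chloride PBS. Initial rate came from an exponential fit, normalized to initial fluorescence. Vmax came from Hill fitting of concentration–activity data.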

Corrector activity (in words)	Vmax higher than benchmark bithiazole corr4a [µM/s]	Increase of Vmax compared to benchmark bithiazole corr4a [fold]	SMILES
modest correctors	–	–	COc1ccc(Cl)cc1Nc1nc2c(s1)CCCc1nc(N)sc1-2 [7a, N8-(5-Chloro-2-methoxyphenyl)-5,6-dihydro-4H-cyclohepta[1,2-d:3,4-d′]bis(thiazole)-2,8-diamine]
modest correctors	–	–	COc1ccc(Cl)cc1Nc1nc2c(s1)CCCCc1nc(N)sc1-2 [8a, N9-(5-Chloro-2-methoxyphenyl)-4,5,6,7-tetrahydrocycloocta[1,2-d:3,4-d′]bis(thiazole)-2,9-diamine]
–	200	1.5	COC(=O)CCC(=O)Nc1nc2c(s1)-c1nc(Nc3cc(Cl)ccc3OC)sc1CCC2 [9e, Methyl 4-((8-((5-chloro-2-methoxyphenyl)amino)-5,6-dihydro-4H-cyclohepta[1,2-d:3,4-d′]bis(thiazole)-2-yl)amino)-4-oxobutanoate]
–	200	1.5	COc1ccc(Cl)cc1Nc1nc2c(s1)CCCCc1nc(NC(=O)C(C)C)sc1-2 [10c, N-(9-((5-Chloro-2-methoxyphenyl)amino)-4,5,6,7-tetrahydrocycloocta [1,2-d:3,4-d′]bis(thiazole)-2-yl)isobutyramide]
